Tested on: Fibroblast
Test: Multiplex assay against human fibroblast
Format: toxicity, cell-based
Outline: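 Tubulin, mitochondrial-mass and membrane-permeability phenotypes are per cents of healthy-nucleus cells. Cells were gated by CellPathfinder machine learning into Hoechst high-intensity objects or normal cells, normal cells into healthy, pyknosed or fragmented nuclei, and pyknosed cells into mitotic or apoptotic. Before that, live cells stained at seeding with Hoechst33342, BioTracker Green Microtubule Cytoskeleton Dye, MitoTracker Red and Annexin V Alexa Fluor 680 were imaged on a CQ1 microscope at 37°C and 5% CO2 after compound addition.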

[1] = 12 h, 1 µM, compound concentration 1 uM, replicate 1
[2] = 12 h, 1 µM, compound concentration 1 uM, replicate 2
[3] = 12 h, 10 µM, compound concentration 10 uM, replicate 1
[4] = 12 h, 10 µM, compound concentration 10 uM, replicate 2
[5] = 24 h, 1 µM, compound concentration 1 uM, replicate 1
[6] = 24 h, 1 µM, compound concentration 1 uM, replicate 2
[7] = 24 h, 10 µM, compound concentration 10 uM, replicate 1
[8] = 24 h, 10 µM, compound concentration 10 uM, replicate 2
[9] = 48 h, 1 µM, compound concentration 1 uM, replicate 1
[10] = 48 h, 1 µM, compound concentration 1 uM, replicate 2
[11] = 48 h, 10 µM, compound concentration 10 uM, replicate 1
[12] = 48 h, 10 µM, compound concentration 10 uM, replicate 2

## N#Cc1c(N)nc(SCc2csc(-c3ccc(Cl)cc3)n2)c(C#N)c1-c1ccc(OCCO)cc1 [CAPADENOSON]
[1]
  Population Apoptotic (%): 43%
  Population Fragmented Nuclei (%): 8%
  Population Healthy Nuclei (%): 80%
  Population Hoechst High Intensity Objects (%): 2%
  Population Membrane Permeable-Phenotype (%): 0%
  Population Mitochondria Different-Phenotype (%): 10%
  Population Mitotic Cells (%): 56%
  Population Normal (%): 97%
  Population Pyknosed Nuclei (%): 11%
  Population Tubulin-Different-Phenotype (%): 38%
  Total Cell Count: 139
[2]
  Population Apoptotic (%): 27%
  Population Fragmented Nuclei (%): 30%
  Population Healthy Nuclei (%): 43%
  Population Hoechst High Intensity Objects (%): 1%
  Population Membrane Permeable-Phenotype (%): 5%
  Population Mitochondria Different-Phenotype (%): 11%
  Population Mitotic Cells (%): 72%
  Population Normal (%): 98%
  Population Pyknosed Nuclei (%): 25%
  Population Tubulin-Different-Phenotype (%): 55%
  Total Cell Count: 157
[3]
  Population Apoptotic (%): 31%
  Population Fragmented Nuclei (%): 23%
  Population Healthy Nuclei (%): 50%
  Population Hoechst High Intensity Objects (%): 1%
  Population Membrane Permeable-Phenotype (%): 0%
  Population Mitochondria Different-Phenotype (%): 10%
  Population Mitotic Cells (%): 68%
  Population Normal (%): 98%
  Population Pyknosed Nuclei (%): 25%
  Population Tubulin-Different-Phenotype (%): 80%
  Total Cell Count: 172
[4]
  Population Apoptotic (%): 41%
  Population Fragmented Nuclei (%): 41%
  Population Healthy Nuclei (%): 29%
  Population Hoechst High Intensity Objects (%): 8%
  Population Membrane Permeable-Phenotype (%): 20%
  Population Mitochondria Different-Phenotype (%): 14%
  Population Mitotic Cells (%): 58%
  Population Normal (%): 91%
  Population Pyknosed Nuclei (%): 29%
  Population Tubulin-Different-Phenotype (%): 97%
  Total Cell Count: 128
[5]
  Population Apoptotic (%): 72%
  Population Fragmented Nuclei (%): 11%
  Population Healthy Nuclei (%): 80%
  Population Hoechst High Intensity Objects (%): 1%
  Population Membrane Permeable-Phenotype (%): 0%
  Population Mitochondria Different-Phenotype (%): 5%
  Population Mitotic Cells (%): 27%
  Population Normal (%): 98%
  Population Pyknosed Nuclei (%): 8%
  Population Tubulin-Different-Phenotype (%): 34%
  Total Cell Count: 139
[6]
  Population Apoptotic (%): 48%
  Population Fragmented Nuclei (%): 35%
  Population Healthy Nuclei (%): 44%
  Population Hoechst High Intensity Objects (%): 4%
  Population Membrane Permeable-Phenotype (%): 6%
  Population Mitochondria Different-Phenotype (%): 20%
  Population Mitotic Cells (%): 51%
  Population Normal (%): 95%
  Population Pyknosed Nuclei (%): 20%
  Population Tubulin-Different-Phenotype (%): 71%
  Total Cell Count: 148
[7]
  Population Apoptotic (%): 38%
  Population Fragmented Nuclei (%): 26%
  Population Healthy Nuclei (%): 52%
  Population Hoechst High Intensity Objects (%): 2%
  Population Membrane Permeable-Phenotype (%): 0%
  Population Mitochondria Different-Phenotype (%): 26%
  Population Mitotic Cells (%): 61%
  Population Normal (%): 97%
  Population Pyknosed Nuclei (%): 20%
  Population Tubulin-Different-Phenotype (%): 67%
  Total Cell Count: 179
[8]
  Population Apoptotic (%): 41%
  Population Fragmented Nuclei (%): 43%
  Population Healthy Nuclei (%): 28%
  Population Hoechst High Intensity Objects (%): 6%
  Population Membrane Permeable-Phenotype (%): 17%
  Population Mitochondria Different-Phenotype (%): 25%
  Population Mitotic Cells (%): 58%
  Population Normal (%): 93%
  Population Pyknosed Nuclei (%): 27%
  Population Tubulin-Different-Phenotype (%): 94%
  Total Cell Count: 131
[9]
  Population Apoptotic (%): 88%
  Population Fragmented Nuclei (%): 16%
  Population Healthy Nuclei (%): 77%
  Population Hoechst High Intensity Objects (%): 2%
  Population Membrane Permeable-Phenotype (%): 0%
  Population Mitochondria Different-Phenotype (%): 7%
  Population Mitotic Cells (%): 11%
  Population Normal (%): 97%
  Population Pyknosed Nuclei (%): 6%
  Population Tubulin-Different-Phenotype (%): 37%
  Total Cell Count: 147
[10]
  Population Apoptotic (%): 69%
  Population Fragmented Nuclei (%): 38%
  Population Healthy Nuclei (%): 43%
  Population Membrane Permeable-Phenotype (%): 6%
  Population Mitochondria Different-Phenotype (%): 12%
  Population Mitotic Cells (%): 30%
  Population Pyknosed Nuclei (%): 17%
  Population Tubulin-Different-Phenotype (%): 60%
  Total Cell Count: 151
[11]
  Population Apoptotic (%): 81%
  Population Fragmented Nuclei (%): 32%
  Population Healthy Nuclei (%): 53%
  Population Hoechst High Intensity Objects (%): 2%
  Population Membrane Permeable-Phenotype (%): 0%
  Population Mitochondria Different-Phenotype (%): 32%
  Population Mitotic Cells (%): 18%
  Population Normal (%): 97%
  Population Pyknosed Nuclei (%): 14%
  Population Tubulin-Different-Phenotype (%): 78%
  Total Cell Count: 187
[12]
  Population Apoptotic (%): 36%
  Population Fragmented Nuclei (%): 57%
  Population Healthy Nuclei (%): 29%
  Population Hoechst High Intensity Objects (%): 0%
  Population Membrane Permeable-Phenotype (%): 11%
  Population Mitochondria Different-Phenotype (%): 30%
  Population Mitotic Cells (%): 63%
  Population Normal (%): 100%
  Population Pyknosed Nuclei (%): 13%
  Population Tubulin-Different-Phenotype (%): 95%
  Total Cell Count: 142
